Measurements as given in ChEMBL document CHEMBL3407477, “Synthesis and biological evaluation of compact, conformationally constrained bifunctional opioid agonist - neurokinin-1 antagonist peptidomimetics” (Eur J Med Chem, 2015).
Calls of active or inactive are those of the source.

Columns and labels:
Substance-P receptor [1] = target: T1, Substance-P receptor (Homo sapiens, UniProt P25103); assay: Displacement of [3H]SP from human NK1 receptor expressed in CHO cells after 20 mins by liquid scintillation counting analysis; type: cell-based
How it was run: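 Membranes from hNK1/CHO cells (20 µg) were incubated with 0.4 nM [3H]SP and six test concentrations in duplicate. Buffer was 50 mM Tris pH 7.4 with 5 mM MgCl2, bacitracin, bestatin, captopril and PMSF, for 20 min at 25 °C. Nonspecific binding was defined with 10 µM SP. Samples were filtered on PEI-soaked GF/B, counted by scintillation, three independent experiments. Ki by Cheng-Prusoff from nonlinear-regression IC50.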

Rattus norvegicus [2] = species: Rattus norvegicus; assay: Toxicity in Wistar rat chronic constriction injury model at 1 nmol, it measured 7 days post CCI challenge; type: organism-based; conditions: in vivo, icv_or_intrathecal, 168 h
Rattus norvegicus [3] = assay: (§1) Antiallodynic effect in Wistar rat chronic constriction injury model assessed as cross tolerance developement pretreated with H-Dmt-D-Arg-Aba-beta-Ala-NMe-Bn at 1 nmol, it qd for 6 days administered from 7 days post CCI challenge to day 13 measured 30 mins post morphine challenge by cold plate test; type: functional, organism-based
How it was run: (§2)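 CCI Wistar rats were made tolerant by 6 days of once-daily i.t. dosing (morphine 3.5 nmol or hybrid 1 nmol). On day 13 they received a single i.t. challenge (morphine 3.5 nmol or hybrid 1 nmol) against repeated-vehicle controls. Von Frey and cold plate tests were run 30 min later. Data are %MPE, 6-8 rats/group, ANOVA with Bonferroni.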

Rattus norvegicus [4] = assay: (§3) Antiallodynic effect in Wistar rat chronic constriction injury model assessed as cross tolerance developement pretreated with H-Dmt-D-Arg-Aba-beta-Ala-NMe-Bn at 1 nmol, it qd for 6 days administered from 7 days post CCI challenge to day 13 measured 30 mins post morphine challenge by Von Frey test; type: functional, organism-based; how it was run: as §2
Rattus norvegicus [5] = assay: as §3, with “H-Dmt-D-Arg-Aba-Gly-NMe-3',5'-(CF3)2-Bn” for “H-Dmt-D-Arg-Aba-beta-Ala-NMe-Bn”, “frey” for “Frey”; type: functional, organism-based; how it was run: as §2
Rattus norvegicus [6] = assay: as §1, with “H-Dmt-D-Arg-Aba-Gly-NMe-3',5'-(CF3)2-Bn” for “H-Dmt-D-Arg-Aba-beta-Ala-NMe-Bn”; type: functional, organism-based; how it was run: as §2
Rattus norvegicus [7] = assay: Antinociceptive activity in it dosed Wistar rat after 30 mins by tail flick test; type: functional
How it was run: (§4)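 Naive male Wistar rats (250-300 g) with i.t. catheters received a single i.t. injection in water for injection (5 µl plus 10 µl flush), 7 days after catheter implantation. Tail-flick latency to a light-bulb heat stimulus at two-thirds of tail length was read 30 min post-dose (timepoints up to 180 min), with a 9 s cut-off. Data are %MPE = (TL-BL)/(cut-off-BL)×100, 7-12 rats/group, ANOVA with Bonferroni.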

Rattus norvegicus [8] = assay: Antiallodynic effect in Wistar rat chronic constriction injury model assessed as tolerance to neuropathic pain at 3.5 nmol, it qd for 6 days administered from 7 days post CCI challenge to day 13 by cold plate test; type: functional, organism-based
How it was run: (§5)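 CCI Wistar rats received once-daily i.t. injections (morphine 3.5 nmol, hybrids 1 nmol, in water for injection) from day 7 to day 13 after CCI. Von Frey and 5 °C cold plate tests were run 30 min after each dose. Data are %MPE and AUC, 12-16 rats/group, ANOVA with Bonferroni.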

Rattus norvegicus [9] = species: Rattus norvegicus; assay: Reduction of hyperalgesia in Wistar rat chronic constriction injury model at 1 nmol, it measured 7 days post CCI challenge by cold plate test; type: functional, organism-based
How it was run: (§6)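 In catheterized male Wistar rats with sciatic CCI, a single i.t. dose in water for injection was given on day 7. Thermal hyperalgesia was measured 30 min later as latency to hind-paw shake on a 5 °C cold plate. Data are %MPE, 6-12 rats/group, ANOVA with Bonferroni.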

Rattus norvegicus [10] = assay: Antiallodynic effect in it dosed Wistar rat measured 7 days post CCI challenge by Von Frey test; type: functional
How it was run: (§7)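 Male Wistar rats (300-350 g) with i.t. catheters (L4-L6) had CCI made by four loose silk ligatures on the right sciatic nerve. On day 7 they received a single i.t. dose in water for injection. Mechanical allodynia was measured 30 min later with an automatic von Frey device (0.5-26 g) on the midplantar hind paw. Data are %MPE, 6-12 rats/group, ANOVA with Bonferroni.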

Rattus norvegicus [11] = species: Rattus norvegicus; assay: Antiallodynic effect in Wistar rat chronic constriction injury model at 0.35 to 35 nmol, it measured 7 days post CCI challenge by Von Frey test; type: functional, organism-based; how it was run: as §7
Rattus norvegicus [12] = assay: Antiallodynic effect in Wistar rat chronic constriction injury model assessed as tolerance to neuropathic pain at 3.5 nmol, it qd for 6 days administered from 7 days post CCI challenge to day 13 by Von Frey test; type: functional, organism-based; how it was run: as §5
Rattus norvegicus [13] = assay: Reduction of hyperalgesia in it dosed Wistar rat measured 7 days post CCI challenge by cold plate test; type: functional; how it was run: as §6
Substance-P receptor [14] = target: T1, Substance-P receptor; assay: Antagonist activity at human NK1 receptor expressed in CHO cells by luminescence assay in presence of SP peptide; type: cell-based; conditions: read-out: pA2 (converted)
Rattus norvegicus [15] = species: Rattus norvegicus; assay: Selectivity ratio of Ki for rat brain DOR to Ki for rat brain MOR
[16] = target: Delta-type opioid receptor (Rattus norvegicus, UniProt P33533); assay: Displacement of [3H]DSLET from rat brain DOR after 2 hrs
How it was run: (§8)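 Rat brain membranes were incubated 2 h at 0 °C with 0.72 nM [3H]DAMGO (MOR) or 0.78 nM [3H]DSLET (DOR). IC50 came from log-dose displacement curves.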

Mu-type opioid receptor [17] = target: Mu-type opioid receptor (Rattus norvegicus, UniProt P33535); assay: Displacement of [3H]DAMGO from rat brain MOR after 2 hrs; how it was run: as §8
[18] = target: Delta-type opioid receptor (Mus musculus, UniProt P32300); assay: Activation of DOR in mouse vas deferens
How it was run: (§9)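 Isolated guinea pig ileum (MOR) and mouse vas deferens (DOR) bioassays. A [Leu5]enkephalin standard dose-response curve was run on each tissue preparation, and test IC50 values were normalized to it. Values are means of 3-4 experiments.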

Mu-type opioid receptor [19] = target: Mu-type opioid receptor (Cavia porcellus, UniProt P97266); assay: Activation of MOR in guinea pig ileum; type: tissue-based; how it was run: as §9
Rattus norvegicus [20] = species: Rattus norvegicus; assay: Antiallodynic effect in Wistar rat chronic constriction injury model at 0.001 to 1 nmol, it measured 7 days post CCI challenge by Von Frey test; type: functional, organism-based; how it was run: as §7
Mus musculus = assay: Antinociceptive activity in C57Bl6 mouse at 1.21 umol/kg, iv after 30 mins by tail flick test; type: functional, organism-based
How it was run: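 Male C57Bl6 mice (25-28 g) received a single i.v. dose dissolved in saline or water for injection. Radiant-heat tail-flick latency was measured at 5, 15, 30, 60, 120 and 180 min, with a 7 s cut-off. Data are %MPE, 6-8 mice/group.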

Rattus norvegicus [21] = species: Rattus norvegicus; assay: Antinociceptive activity in Wistar rat at 0.1 nmol, it after 30 mins by tail flick test; type: functional; how it was run: as §4
Rattus norvegicus [22] = species: Rattus norvegicus; assay: Antinociceptive activity in Wistar rat at 0.001 to 0.1 nmol, it after 30 mins to 2 hrs by tail flick test; type: functional, organism-based
[23] = target: Mu-type opioid receptor (Cavia porcellus) (UniProt P97266); assay: Partial agonist activity at MOR in guinea pig ileum; type: tissue-based; how it was run: as §9
[24] = target: Mu-type opioid receptor (Cavia porcellus) (UniProt P97266); assay: Antagonist activity at MOR in guinea pig ileum; type: tissue-based

T1 sequence (P25103 whole entry): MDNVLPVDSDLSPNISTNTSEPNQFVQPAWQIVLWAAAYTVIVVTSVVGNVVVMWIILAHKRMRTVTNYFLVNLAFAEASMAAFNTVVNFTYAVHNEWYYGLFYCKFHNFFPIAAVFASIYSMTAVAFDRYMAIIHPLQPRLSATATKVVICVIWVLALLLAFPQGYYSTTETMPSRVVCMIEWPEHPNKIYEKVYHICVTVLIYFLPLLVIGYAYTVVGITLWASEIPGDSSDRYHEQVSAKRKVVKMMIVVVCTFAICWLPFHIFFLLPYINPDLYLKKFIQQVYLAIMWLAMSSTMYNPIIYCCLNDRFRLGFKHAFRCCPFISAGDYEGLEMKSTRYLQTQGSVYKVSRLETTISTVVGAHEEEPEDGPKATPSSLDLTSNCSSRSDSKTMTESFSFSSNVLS
Chain of Delta-type opioid receptor (Mus musculus, UniProt P32300) (P32300 whole entry): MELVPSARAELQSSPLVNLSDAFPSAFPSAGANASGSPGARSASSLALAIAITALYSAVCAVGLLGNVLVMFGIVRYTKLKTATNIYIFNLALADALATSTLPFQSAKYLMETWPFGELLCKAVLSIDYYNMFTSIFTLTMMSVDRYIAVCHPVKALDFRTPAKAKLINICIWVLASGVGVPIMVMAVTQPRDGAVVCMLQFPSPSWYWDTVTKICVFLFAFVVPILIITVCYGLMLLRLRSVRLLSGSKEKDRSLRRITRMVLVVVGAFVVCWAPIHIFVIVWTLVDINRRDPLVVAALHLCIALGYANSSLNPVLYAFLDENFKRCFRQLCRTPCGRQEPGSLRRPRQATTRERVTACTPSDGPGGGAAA
Chain of Mu-type opioid receptor (Cavia porcellus, UniProt P97266) (P97266 whole entry): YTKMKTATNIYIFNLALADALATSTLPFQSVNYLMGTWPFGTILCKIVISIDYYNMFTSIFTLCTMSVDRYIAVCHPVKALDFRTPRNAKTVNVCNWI
Chain of Mu-type opioid receptor (Cavia porcellus) (P97266 whole entry): as above
Chain of Mu-type opioid receptor (Rattus norvegicus, UniProt P33535) (P33535 whole entry): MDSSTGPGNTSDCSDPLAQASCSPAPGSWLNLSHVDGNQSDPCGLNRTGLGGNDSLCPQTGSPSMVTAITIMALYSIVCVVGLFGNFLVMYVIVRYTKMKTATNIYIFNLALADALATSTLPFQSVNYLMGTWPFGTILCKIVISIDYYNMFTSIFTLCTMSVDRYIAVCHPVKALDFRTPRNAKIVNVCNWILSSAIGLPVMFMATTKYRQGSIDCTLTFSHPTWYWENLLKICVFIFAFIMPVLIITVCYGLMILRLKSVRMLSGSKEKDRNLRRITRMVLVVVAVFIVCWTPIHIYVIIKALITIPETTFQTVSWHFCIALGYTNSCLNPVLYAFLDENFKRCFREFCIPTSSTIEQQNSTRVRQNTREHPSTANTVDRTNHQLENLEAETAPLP
Chain of Delta-type opioid receptor (Rattus norvegicus, UniProt P33533) (P33533 whole entry): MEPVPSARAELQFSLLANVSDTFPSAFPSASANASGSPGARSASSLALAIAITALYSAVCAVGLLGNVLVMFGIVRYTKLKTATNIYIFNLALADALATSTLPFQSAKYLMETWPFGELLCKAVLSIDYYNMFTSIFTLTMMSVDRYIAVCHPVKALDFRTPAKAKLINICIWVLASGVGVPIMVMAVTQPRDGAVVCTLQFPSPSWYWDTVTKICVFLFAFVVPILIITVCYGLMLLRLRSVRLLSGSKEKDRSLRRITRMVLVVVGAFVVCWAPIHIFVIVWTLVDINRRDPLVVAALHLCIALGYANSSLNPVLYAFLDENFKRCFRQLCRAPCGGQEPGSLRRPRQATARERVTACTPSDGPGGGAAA

Cc1cc(O)cc(C)c1C[C@H](N)C(=O)N[C@H](CCCNC(=N)N)C(=O)N[C@H]1Cc2ccccc2CN(CCC(=O)N(Cc2ccccc2)CC(C)C)C1=O
Ki (Substance-P receptor [1]): 308 nM

Cc1cc(O)cc(C)c1C[C@H](N)C(=O)N[C@H](CCCN=C(N)N)C(=O)N[C@H]1Cc2ccccc2CN(CC(N)=O)C1=O
Activity (Rattus norvegicus [2]): Toxic

CN1CC[C@]23c4c5ccc(O)c4O[C@H]2[C@@H](O)C=C[C@H]3[C@H]1C5 [MORPHINE]
Activity (Rattus norvegicus [3]): inactive
Activity (Rattus norvegicus [4]): inactive
Activity (Rattus norvegicus [5]): inactive
Activity (Rattus norvegicus [6]): inactive
ED50 (Rattus norvegicus [7]): 0.49 nmol
Activity (Rattus norvegicus [8]): Active
Activity (Rattus norvegicus [9]): Active
ED50 (Rattus norvegicus [10]): 6.25 nmol
Activity (Rattus norvegicus [11]): Active
Activity (Rattus norvegicus [12]): Active
ED50 (Rattus norvegicus [13]): 377 nmol

Cc1cc(O)cc(C)c1C[C@H](N)C(=O)N[C@H](CCCNC(N)=O)C(=O)N[C@H]1Cc2ccccc2CN(CCC(=O)N(C)Cc2cc(C(F)(F)F)cc(C(F)(F)F)c2)C1=O
Kb (Substance-P receptor [14]): 537 nM
Ki (Substance-P receptor [1]): 34.7 nM
Ratio Ki (Rattus norvegicus [15]): 1.5
Ki [16]: 0.55 nM
Ki (Mu-type opioid receptor [17]): 0.37 nM
IC50 [18]: 1.06 nM
IC50 (Mu-type opioid receptor [19]): 2.03 nM

Cc1cc(O)cc(C)c1C[C@H](N)C(=O)N[C@H](CCCNC(=N)N)C(=O)N[C@H]1Cc2ccccc2CN(CCC(N)=O)C1=O
Activity (Rattus norvegicus [20]): Active
Activity (Mus musculus): Active
Activity (Rattus norvegicus [2]): Toxic
Ratio Ki (Rattus norvegicus [15]): 12.7
Activity (Rattus norvegicus [9]): Active
MPE (Rattus norvegicus [21]): 99.7%
Activity (Rattus norvegicus [22]): Active

Cc1cc(O)cc(C)c1C[C@H](N)C(=O)N[C@H](CCCNC(=N)N)C(=O)N[C@H]1Cc2ccccc2CN(CC(=O)N(Cc2ccccc2)CC(C)C)C1=O
Activity [23]: Active
Ki (Substance-P receptor [1]): 1020 nM
IC50 [18]: 28.7 nM
Ke [24]: 5.91 nM

Cc1cc(O)cc(C)c1C[C@H](N)C(=O)N[C@H](CCCNC(N)=O)C(=O)N[C@H]1Cc2ccccc2CN(CCC(=O)N(C)Cc2ccccc2)C1=O
Ki (Substance-P receptor [1]): 3000 nM
Ratio Ki (Rattus norvegicus [15]): 1.7
Ki [16]: 0.48 nM
Ki (Mu-type opioid receptor [17]): 0.28 nM
IC50 [18]: 0.33 nM
IC50 (Mu-type opioid receptor [19]): 0.96 nM
